Calls of active or inactive are those of the source. No cut-off for these calls is given here.

The text below walks through data of ChEMBL document CHEMBL1221334, “A class of novel carboline intercalators: Their synthesis, in vitro anti-proliferation, in vivo anti-tumor action, and 3D QSAR analysis” (Bioorg Med Chem, 2010).

Test [1] has as its system CCRF S-180. Kind of test: Antitumor activity against mouse S180 cells transplanted in ICR mouse assessed as inhibition of tumor weight at 8.9 umol/kg, ip. In kind it is functional. The settings on record: CCRF S-180, ip. A digest of the protocol:
(§1)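 S180 ascites cells, serially passaged weekly in mice, were implanted subcutaneously (1 × 10⁷ viable cells in NS) in the right axilla of male ICR mice aged 10–12 weeks. After 24 h, mice were randomized (10/group) and dosed ip daily with 8.9 µmol/kg in 0.2 ml NS for 7 days. Tumours were weighed 24 h after the last dose. Inhibition = [1 − Tw/Cw] × 100.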

For test [2], the system named is CCRF S-180. In words: Antitumor activity against mouse S180 cells transplanted in ICR mouse assessed as inhibition of tumor weight at 0.89 umol/kg, ip. Type of test: functional. Particulars: CCRF S-180, ip.
Test [3] deals with Bel-7402. Kind of test: Cytotoxicity against human Bel7402 cells […] by MTT assay. Type of test: functional, cell-based. A digest of the protocol:
(§2)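 Cells (1 × 10⁴/ml) in RPMI-1640 were cultured 24 h at 37 °C in 5% CO₂. Medium was then renewed with compound (final 0.1–200 µM) and cells grown a further 48 h. MTT was added for 4 h, residues dissolved in DMSO and absorbance read. I% = (C − T)/C. IC50 is given as mean ± SD, n = 6.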
(Tetrazolium assays rely on reduction of a dye to a coloured formazan, in cell work by metabolically active cells.)

Test [4] has as its system K562. Kind of test: Cytotoxicity against human K562 cells […] by MTT assay. In kind it is functional, cell-based. A digest of the protocol:
as §2

In test [5] the test system is CCRF S-180. Kind of test: Antitumor activity against mouse S180 cells transplanted in ICR mouse assessed as inhibition of tumor weight at 89 umol/kg, ip. The settings on record: CCRF S-180, ip. Type of test: functional.
Test [6] has as its system HepG2. In words: Cytotoxicity against human HepG2 cells […] by MTT assay. In kind it is functional, cell-based. A digest of the protocol:
as §2

Test [7] has as its system B16. Kind of test: Cytotoxicity against mouse B16 cells […] by MTT assay. Type of test: functional, cell-based.
Test [8] has as its system HeLa. In words: Cytotoxicity against human HeLa cells […] by MTT assay. In kind it is functional, cell-based. A digest of the protocol: as §2
Test [9] concerns Calf thymus DNA. Kind of test: Binding affinity to calf thymus DNA assessed as induction of hypochromatic effect by spectrophotometry. In kind it is nucleic-acid assay. Particulars: Bos taurus. A digest of the protocol: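 UV absorption spectra (220–400 nm) were recorded in PBS for CT DNA (final 240 µM), alone and with test compound at final concentrations of 27, 54, 81 and 108 µM. Hypochromicity and wavelength shift were assessed.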

The subject of test [10] is Calf thymus DNA. Kind of test: Binding affinity to calf thymus DNA assessed as decrease in fluorescence intensity at 8 to 72 uM by fluorescence spectroscopy. Particulars: Bos taurus. In kind it is nucleic-acid assay.
Test [11] deals with Calf thymus DNA. In words: Binding affinity to calf thymus DNA assessed as increase in viscosity. In kind it is nucleic-acid assay. The settings on record: Bos taurus. A digest of the protocol: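 An Ostwald viscometer was held at 28 °C in phosphate buffer, with compound/DNA ratios of 0–0.36. Flow times were taken after 5 min of thermal equilibration. η = (t − t₀)/t₀, and data were plotted as (η/η₀)^1/3 versus binding ratio.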

For test [12], the system named is Calf thymus DNA. In words: Binding affinity to calf thymus DNA assessed as change in melting temperature. Type of test: nucleic-acid assay. Particulars: Bos taurus. A digest of the protocol:
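Thermal denaturation used CT DNA (100 µM) with test compound (18 µM) in PBS, pH 7.4, at a compound/DNA ratio of 0.18. Temperature was raised at 1 °C/min while absorbance at 260 nm was monitored.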

For test [13], the system named is CCRF S-180. Kind of test: Antitumor activity against mouse S180 cells transplanted in ICR mouse assessed as inhibition of tumor weight. Type of test: functional, cell-based. A digest of the protocol: as §1

For the molecule `Nc1ccn([C@@H]2O[C@H](CO)[C@@H](O)[C@@H]2O)c(=O)n1` [CYTARABINE], in test [1], the inhibition in vivo at 8.9 µmol/kg was found to be 24.3%. Further, the inhibition in vivo at 0.89 µmol/kg in test [2] was 6.8%. The IC50 in [3] turned out to be 34.2 µM; in test [4], 33.5 µM; in test [6], 0.2 µM. Further, the inhibition in vivo at 89 µmol/kg in test [5] was determined as 54.8%.
With `O=C(OCc1ccccc1)c1cc2c([nH]c3ccccc32)c(CCN2CCC[C@H]2C(=O)OCc2ccccc2)n1`, the inhibition in vivo at 8.9 µmol/kg in test [1] came to 7.1%. Also, the IC50 in [3] is 52.8 µM; in test [4], 20.1 µM; in test [7], 71.8 µM; in test [6], 17.1 µM; in test [8], 25.8 µM.
`CC(C)[C@H](NCCc1nc(C(=O)OCc2ccccc2)cc2c1[nH]c1ccccc12)C(=O)OCc1ccccc1`: the inhibition in vivo at 8.9 µmol/kg in test [1] was 34%. Besides, the IC50 in test [3] is 20.3 µM; in test [4], 20.9 µM; in test [7], 28.8 µM; in test [6] it was 29.2 µM; in [8] it was 25.5 µM.
With `CSCC[C@H](NCCc1nc(C(=O)OCc2ccccc2)cc2c1[nH]c1ccccc12)C(=O)OCc1ccccc1`, the inhibition in vivo at 8.9 µmol/kg in test [1] came to 15.3%. The IC50 in [3] was 25.8 µM; in test [4], 13.5 µM; in test [7], 61.1 µM; in test [6], 18.7 µM; in test [8], 28.8 µM.
For `O=C(NCCCC[C@H](NCCc1nc(C(=O)OCc2ccccc2)cc2c1[nH]c1ccccc12)C(=O)OCc1ccccc1)OCc1ccccc1`, in test [1], the inhibition in vivo at 8.9 µmol/kg was 28.9%. Besides, the IC50 in [3] was 14.9 µM; in test [4] it was 15.4 µM; in test [7], 49.4 µM; in [6], 36.3 µM; in test [8] it was 33.9 µM.
`CC[C@H](C)[C@H](NCCc1nc(C(=O)OCc2ccccc2)cc2c1[nH]c1ccccc12)C(=O)OCc1ccccc1`: in test [1], the inhibition in vivo at 8.9 µmol/kg was determined as 33.9%. Besides, the IC50 in [3] is more than 100 µM; in test [4], more than 100 µM; in [7] it was 19.2 µM; in [6], more than 100 µM; in test [8], more than 100 µM.
For the molecule `O=C(OCc1ccccc1)c1cc2c([nH]c3ccccc32)c(CCN[C@@H](Cc2ccc(O)cc2)C(=O)OCc2ccccc2)n1`, the inhibition in vivo at 8.9 µmol/kg in test [1] amounted to 31.7%. Besides, the IC50 in test [3] was 23.7 µM; in test [4], 18.9 µM; in [7], 24.5 µM; in test [6] it was more than 100 µM; in test [8], 16.7 µM.
Consider `O=C(OCc1ccccc1)c1cc2c([nH]c3ccccc32)c(CCN[C@@H](Cc2ccccc2)C(=O)OCc2ccccc2)n1`, for which the inhibition in vivo at 8.9 µmol/kg in [1] was 6.6%. The IC50 is more than 100 µM in test [3]; more than 100 µM in test [4]; 28.1 µM in [7]; more than 100 µM in test [6]; more than 100 µM in [8].
On to `O=C(CNCCc1nc(C(=O)OCc2ccccc2)cc2c1[nH]c1ccccc12)OCc1ccccc1`, for which the inhibition in vivo at 8.9 µmol/kg in test [1] turned out to be 3.5%. Besides, the IC50 was 53.2 µM in test [3]; 47.1 µM in test [4]; 75.4 µM in test [7]; 50 µM in test [6]; 26.8 µM in [8].
Consider `NC(=O)CC[C@H](NCCc1nc(C(=O)OCc2ccccc2)cc2c1[nH]c1ccccc12)C(=O)OCc1ccccc1`, for which the inhibition in vivo at 8.9 µmol/kg in test [1] was -5.3%. In addition, the concentration for half-maximal inhibition (IC50) in test [3] was 81.3 µM; in test [4], more than 100 µM; in test [7], 42.5 µM; in test [6], 35.9 µM; in test [8], 71 µM.
Regarding `C[C@H](NCCc1nc(C(=O)OCc2ccccc2)cc2c1[nH]c1ccccc12)C(=O)OCc1ccccc1`, the inhibition in vivo at 8.9 µmol/kg in test [1] amounted to 22%. Further, the IC50 in test [3] was 100 µM; in test [4], 48.2 µM; in test [7], 20.5 µM; in test [6], more than 100 µM; in [8] it was 76.4 µM.
Turning to `O=C(OCc1ccccc1)c1cc2c([nH]c3ccccc32)c(CCN[C@@H](CO)C(=O)OCc2ccccc2)n1`, the inhibition in vivo at 8.9 µmol/kg in test [1] is 36.7%. For the same molecule, the IC50 in test [3] came out at 54.6 µM; in test [4] it was 19.7 µM; in [7], 60.3 µM; in test [6], 19.9 µM; in [8], 20.3 µM.
In the case of `O=C(CC[C@H](NCCc1nc(C(=O)OCc2ccccc2)cc2c1[nH]c1ccccc12)C(=O)OCc1ccccc1)OCc1ccccc1`, the inhibition in vivo at 8.9 µmol/kg in [1] stood at 29.4%. The IC50 in test [3] was more than 100 µM; in [4], 18.5 µM; in test [7], 66.4 µM; in test [6], 63.1 µM; in [8], 54.9 µM.
`CC(C)C[C@H](NCCc1nc(C(=O)OCc2ccccc2)cc2c1[nH]c1ccccc12)C(=O)OCc1ccccc1`: the inhibition in vivo at 8.9 µmol/kg in test [1] was 50.9%. Besides, the IC50 in test [3] was 43.5 µM; in [4], 21.5 µM; in [7], 50.2 µM; in test [6], 25.2 µM; in test [8], 22.5 µM. In addition, the figures for the Activity in test [9] and in test [11] were 53% and “Dose-dependent effect”, respectively. The outcome in test [10] was Active. For the same molecule, the Tm in test [12] turned out to be 13.8 °C.
As for `O=C(OCc1ccccc1)c1cc2c([nH]c3ccccc32)c(CCN[C@@H](Cc2c[nH]cn2)C(=O)OCc2ccccc2)n1`, in [1], the inhibition in vivo at 8.9 µmol/kg came out at 35.4%. Also, the inhibition in vivo at 0.89 µmol/kg in test [2] was 6.3%. The IC50 in test [3] is 36.9 µM; in test [4], 14.4 µM; in test [7], 60 µM; in [6], more than 100 µM; in test [8], 63.6 µM. The Activity result in test [13] was “Dose-dependent effect”. Further, the inhibition in vivo at 89 µmol/kg in [5] was 60.7%.
In the case of `C[C@@H](O)[C@H](NCCc1nc(C(=O)OCc2ccccc2)cc2c1[nH]c1ccccc12)C(=O)OCc1ccccc1`, the inhibition in vivo at 8.9 µmol/kg in [1] was 34.8%. In addition, the IC50 is more than 100 µM in test [3]; 38.3 µM in test [4]; 38.4 µM in test [7]; 26 µM in test [6]; 15.2 µM in [8].
Consider `O=C(C[C@H](NCCc1nc(C(=O)OCc2ccccc2)cc2c1[nH]c1ccccc12)C(=O)OCc1ccccc1)OCc1ccccc1`, for which the inhibition in vivo at 8.9 µmol/kg in test [1] was found to be 56.1%. The inhibition in vivo at 0.89 µmol/kg in test [2] was found to be 40.6%. In addition, the IC50 in test [3] is 60.3 µM; in test [4], more than 100 µM; in [7], 11.1 µM; in test [6], more than 100 µM; in test [8] it was more than 100 µM. Also, the Activity entry in test [13] was “Dose-dependent effect”. In addition, the inhibition in vivo at 89 µmol/kg in [5] came out at 73.5%.
As to `O=C(OCc1ccccc1)c1cc2c([nH]c3ccccc32)c(CCN[C@@H](Cc2c[nH]c3ccccc23)C(=O)OCc2ccccc2)n1`, in test [1], the inhibition in vivo at 8.9 µmol/kg is 22.2%. Also, the IC50 in test [3] was found to be 39 µM; in test [4] it was 14.9 µM; in test [7], 20.7 µM; in test [6], 60 µM; in test [8], 59.5 µM.
Regarding `NC(=O)C[C@H](NCCc1nc(C(=O)OCc2ccccc2)cc2c1[nH]c1ccccc12)C(=O)OCc1ccccc1`, the inhibition in vivo at 8.9 µmol/kg in test [1] was 14%. Also, the IC50 in [3] was more than 100 µM; in test [4] it was 63.6 µM; in [7] it was 17.1 µM; in [6], more than 100 µM; in test [8], 97.2 µM.

In general, inhibition in vivo refers to the relative decrease from the control value, in per cent. A word on the IC50: it is the concentration that gives 50% inhibition. A higher IC50 goes with weaker potency.
